High-throughput results deposited in PubChem by several laboratories.
Hits are enriched below; roughly 1.8% of the tested compounds scored in any of these assays.
Runt-CBFb FRET: inhibitors of RUNX1 Runt–CBFb binding, primary screen, biochemical, FRET, Cerulean-Runt, Venus-CBFb, uHTS | Cerulean-Runt/Venus-CBFb FRET ratio 530/480, 1 h | Runt-related transcription factor 1 (Homo sapiens) + Core-binding factor subunit beta … | inhibition, % at 20 µM | 0.46% of 220,000 active;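 active = inhibition over about 50% at 20 µM in the single-dose screen, limit read from the data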;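 also: 0% = DMSO wells and 100% = excess unlabeled CBFb competitor control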
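Schedule: protein complex preformed 1 h, compound exposure 1 h, room temperature, dark; test system: Cerulean-labeled Runt domain protein; amount: 100 nM per protein; buffer or medium: Tris 50 mM pH 7.5, KCl, K2SO4, 0.01% BSA; read-out: loss of energy transfer signal; detection: FRET fluorescence; controls: 5 µM unlabeled CBFb as full-inhibition high control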
Hck-Nef inh: inhibitors of Nef-activated human Hck kinase, primary screen, biochemical, Z-Lyte FRET, 384-well, Hck-YEEI; Recombinant Hck-YEEI plus Nef, Z-Lyte FRET kinase assay; inhibition, % at 20 µM; 0.68% of 220,000 active; AID 463187, 2010; Tyrosine-protein kinase HCK (Homo sapiens), P08631;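 active = Hck-Nef kinase inhibition above about 50%, limit read from the data; inactive = inhibition below that limit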;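 also: 0% = DMSO with Hck plus Nef and 100% = Hck alone without Nef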
Target sequence (P08631 whole entry, looked up): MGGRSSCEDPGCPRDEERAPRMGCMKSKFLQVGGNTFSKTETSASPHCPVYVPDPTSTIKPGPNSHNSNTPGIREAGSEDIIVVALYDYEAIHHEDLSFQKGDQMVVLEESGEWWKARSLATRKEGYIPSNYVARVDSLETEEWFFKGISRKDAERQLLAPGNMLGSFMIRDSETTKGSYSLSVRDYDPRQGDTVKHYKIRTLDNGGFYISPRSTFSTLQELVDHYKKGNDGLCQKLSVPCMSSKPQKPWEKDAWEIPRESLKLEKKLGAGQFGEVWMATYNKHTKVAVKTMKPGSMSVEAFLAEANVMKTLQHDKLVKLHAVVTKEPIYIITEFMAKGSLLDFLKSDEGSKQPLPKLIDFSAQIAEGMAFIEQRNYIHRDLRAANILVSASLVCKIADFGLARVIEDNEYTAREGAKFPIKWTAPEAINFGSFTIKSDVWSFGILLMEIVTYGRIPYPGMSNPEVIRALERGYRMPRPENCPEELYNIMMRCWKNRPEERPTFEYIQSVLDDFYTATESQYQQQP
Runt-SMMHC FRET: inhibitors of RUNX1 Runt–CBFb-SMMHC binding, primary screen, biochemical, FRET, Cerulean-Runt, Venus-CBFb-SMMHC, uHTS; 0.74% of 220,000 active; Cerulean-Runt/Venus-CBFb-SMMHC FRET ratio 530/480, 1 h; Runt-related transcription factor 1 (Homo sapiens) + Core-binding factor subunit beta …; inhibition, % at 20 µM;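 active = mean inhibition across duplicate retests at 20 µM reaching about 50%, limit read from the data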;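 also: 0% = DMSO wells and 100% = wells with excess untagged CBFb-SMMHC; inhibitors lower the FRET ratio by blocking Runt binding to CBFb-SMMHC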
RanGTP-Imp inh: inhibitors of RanGTP-importin-beta interaction, primary screen, biochemical, FRET, CFP-Ran, YFP-importin-beta, homogeneous | Ran GTPase (GTP-bound) - importin-beta complex | cell-free CFP-Ran/YFP-importin-beta FRET ratio | inhibition, % (concentration not given with the values) | 1.1% of 300,000 active;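 active = more than half of the replicate wells show a fall in the fluorescence ratio signal beyond about 16%, limit read from the data, passing the limit was not always enough; inconclusive = exactly half of the replicate wells pass the set limit; inactive = fewer than half of replicates pass the limit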;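 also: 0% = DMSO wells and 100% = Ran loaded with GDP instead of GTP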
The depositor's hits bear a star; ? = inconclusive; · = no result given; + = active, no number.

SMILES | Runt-CBFb FRET | Hck-Nef inh | Runt-SMMHC FRET | RanGTP-Imp inh
COc1cccc(CN2CC(C(=O)NCCOc3cccnc3)CCC2=O)c1 (stereo unspecified) | · | · | · | 1.1
C/C(=N\NC(=O)c1cccc(N/N=C(\C)c2ccco2)c1)c1ccco1 | 0.9 | 16.8 | -5.1 | ?
O=S(=O)(Nc1nc2ccccc2nc1N1CCN(c2ccccn2)CC1)c1ccc(Cl)cc1 | 33.5 | 10.6 | 104.4* | ·
Cc1ccc(/C=N/c2sc3c(c2C(N)=O)CCCC3)o1 | 9.2 | 10.8 | 1.9 | 3.1
COc1ccc2sc3ccccc3c(=O)c2c1 | 10.1 | 15.2 | -19.8 | 94.7*
COc1ccc(C(=O)CSc2nnc(-c3ccco3)n2C)cc1 | 3.4 | -0.2 | 0.1 | -0.3
CC(C)C(=O)Nc1sc2c(c1C(N)=O)CCN(Cc1ccccc1)C2 | · | · | · | 133.7*
CN1/C(=C/C(=O)c2ccc(Cl)cc2)Sc2cc3c(cc21)OCO3 | -56.3 | 8.5 | -78.6 | 36.1*
O=C(NCC1CCCCC1)c1cc(Br)ccc1Cl | · | · | · | 0.2
CCc1ccccc1NNC(=O)c1snnc1C | -0.3 | 11.2 | 0.8 | -1.4
CCOc1cccc(C2C(C#N)=C(N)Oc3cc(C)n(Cc4ccccn4)c(=O)c32)c1OCC (stereo unspecified) | -3.0 | -0.3 | -8.2 | 3.6
Cn1c(COc2ccccc2)nnc1SCCSc1nnc(COc2ccccc2)n1C | -1.6 | 3.2 | 1.7 | -0.6
COC(=O)C1=C(C)N(CC2CCCO2)C(=O)C1 (stereo unspecified) | -1.1 | -1.1 | 1.6 | 16.7*
Cc1ccc(-c2nc3ccc(C(=O)O)cc3nc2-c2ccc(C)cc2)cc1 | · | 3.4 | 6.4 | 0.5
COc1ccc(Cn2c(O)c(C=Nc3ccc(C)cc3)c3ccccc3c2=O)cc1 | -55.3 | 5.8 | -83.9 | -3.6
Cc1ccc(S(=O)(=O)c2cc3ccc(O)cc3oc2=O)cc1C | · | · | · | 131.8*
COc1ccc2[nH]c3c4c(ccc3c2c1)C(=O)C=CC4=O | 54.9* | 5.8 | 24.2 | ·
COC(=O)c1c(C(=O)OC)c2cc(C(=O)c3ccccc3)ccn2c1Cl | 6.4 | 8.0 | 26.6 | 29.4*
N#Cc1c(=O)c2nc(NCc3ccccc3)ncc2n2ccccc12 | -14.4 | 2.7 | 57.2 | 37.8*
CCc1ccc2nc(NC(=O)Cn3cnc4ccccc4c3=O)sc2c1 | 4.1 | 55.1* | 3.1 | 2.2
CCOC(=O)c1c(NC(=S)Nc2ccc(Cl)cc2)sc2c1CCN(C)C2 | 97.8* | 9.5 | 163.8* | ·
Cc1nn2c(=O)c3c4c(sc3nc2n1-c1ccccc1)COC(C)(C)C4 | -0.7 | 14.5 | 1.7 | 3.3
CCOC(=O)c1cc2c(=O)n3ccccc3nc2n(C(C)C)c1=NC(=O)c1c(-c2c(F)cccc2Cl)noc1C | 101.1* | 15.3 | 63.2* | 89.6*
Cc1cccc(Nc2nnc(SC/C(O)=C(\C#N)c3nc4ccccc4[nH]3)s2)c1C | 12.9 | 9.5 | 47.4 | 25.5*
Cc1ccc(S(=O)(=O)N2CCOCC2)cc1NC(=O)COC(=O)c1cc(=O)[nH]c2ccccc12 | 1.5 | 22.5 | 2.7 | 26.3*
SMILES | Runt-CBFb FRET | Hck-Nef inh | Runt-SMMHC FRET | RanGTP-Imp inh
Cc1ccc(S(=O)(=O)C(C#N)c2nc3ccccc3nc2N2CCC(C)CC2)cc1 (stereo unspecified) | -11.0 | -2.2 | -37.7 | 7.6
Cc1ccc(SCC(=O)OCC(=O)NC(C)c2ccc(Br)cc2)cc1 (stereo unspecified) | · | · | · | -2.0
Cc1ccc(C(=O)NCCNC(=O)COc2ccc(Cl)cc2)cn1 | · | · | · | 1.3
N#Cc1c2c(c(NCCOCCO)n3c1nc1ccccc13)CCCC2 | 39.2 | 14.6 | 84.6* | -3.6
COc1cc(/C=C(\C#N)C(=O)Nc2ccccn2)ccc1O | · | · | · | 4.5
ClC(/C=N/n1cnnc1)=C/c1ccccc1 | -0.3 | 20.6 | -2.8 | 7.2
Cc1ccc(CNC(=O)C2CCC(CNc3nc(=S)[nH]c4ccccc34)CC2)cc1 (stereo unspecified) | -3.8 | 18.3 | -2.9 | 27.2*
O=S(=O)(O)c1cccc2c(N=Nc3ccc(O)c4ncccc34)cccc12 | · | · | · | 16.2*
